# Hits are enriched below; roughly 2.9% of the tested compounds scored in any of these assays.
# SENP8 block-1: SENP8 protease inhibition; Q96LD8; purified SENP8, Z-RLRGG-aminoluciferin cleavage, luminescence; inhibition, % at 10 µM; actives 1.2% (n = 330,000); in the data active means inhibition above about 50%
# Target sequence (Q96LD8 whole entry, looked up): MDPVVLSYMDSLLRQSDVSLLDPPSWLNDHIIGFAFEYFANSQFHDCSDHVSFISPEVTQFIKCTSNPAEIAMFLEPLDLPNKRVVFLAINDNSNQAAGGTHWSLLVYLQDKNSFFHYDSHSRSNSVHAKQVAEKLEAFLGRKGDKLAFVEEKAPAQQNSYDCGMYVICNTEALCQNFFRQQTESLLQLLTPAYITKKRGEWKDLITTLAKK
# HSP90 inh: inhibitors of HSP90 luciferase refolding in rabbit reticulocyte lysate; luciferase refolding luminescence, 3 h; inhibition, % at 5.6 µM; actives 0.91% (n = 290,000);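 active means inhibition above the screen-wide mean plus 3 SD, computed separately per campaign, cut at about 16% in these data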;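 further: inhibitors lower the luminescence because luciferase stays unfolded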
# SENP6 inh: blocks the human protease SENP6; Recombinant SENP6 catalytic domain, aminoluciferin luminescence; inhibition, % at 10 µM; actives 1.8% (n = 330,000); AID 2599;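 active means inhibition above about 50% at the single tested dose, limit read from the data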
# SENP7 inh: SENP7 protease inhibition | recombinant SENP7, Z-RLRGG-aminoluciferin luminescence, 40 min | inhibition, % at 5 µM | actives 1.5% (n = 330,000);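 active means inhibition above about 50% at the single test dose, limit read from the data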
# SENP8 block-2: inhibitors of human SENP8 protease. Q96LD8. recombinant SENP8, Nedd8 substrate fluorescence. inhibition, % at 20 µM. actives 0.64% (n = 360,000). AID 602440; in the data active means inhibition mostly above about 40%, no sharp cut-off; inactive means mostly below about 27%
# SENP1 FRET inh: blocks the human SENP1 SUMO protease catalytic domain. Q9P0U3. recombinant SENP1 catalytic domain, CyPet-SUMO1-YPet FRET cleavage. inhibition, % at 10 µM. actives 0.21% (n = 360,000);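 active means inhibition at least 30% at 10 µM, raw YFP signal under a set limit, fluorescence ratio 0.5 to 1.5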
# Target sequence (Q9P0U3 419-644 limits assumed): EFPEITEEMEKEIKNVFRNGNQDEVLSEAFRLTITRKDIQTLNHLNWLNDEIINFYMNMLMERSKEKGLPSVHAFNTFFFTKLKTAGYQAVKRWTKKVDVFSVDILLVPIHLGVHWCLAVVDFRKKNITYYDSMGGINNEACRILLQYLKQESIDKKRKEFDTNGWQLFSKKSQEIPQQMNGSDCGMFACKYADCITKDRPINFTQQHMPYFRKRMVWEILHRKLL
#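 Material: hSENP1 catalytic domain, recombinant; medium: Tris pH 8 with BME, BSA, NP40 and catalase; compound: single concentration of 10 µM compound, 0.5% DMSO final; technique: FRET read of cyan and yellow fluorescence; timing: 50 min enzyme reaction, room temperature, light-protected; reagent: SFCypet-SUMO1-SFYpet substrate at 25 nM; control set: no-enzyme low, enzyme-DMSO high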
# SENP8 conf: confirmation of human SENP8 protease inhibitors; shares compounds with SENP7 inh; Recombinant SENP8, Z-RLRGG-aminoluciferin luminescence, 60 min; inhibition, % at 12.5 µM; actives 40% (n = 6,200); AID 488912;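 active means mean inhibition across replicates above about 50%, limit read from the data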
# SENP6 confirm: confirmation of human SENP6 protease inhibitors. shares compounds with SENP7 inh. recombinant SENP6, Z-RLRGG-aminoluciferin luminescence. inhibition, % at 12.5 µM. actives 58% (n = 6,200). AID 488915
# SENP7 confirm: human SENP7 inhibition, confirmed; recombinant SENP7, Z-RLRGG-aminoluciferin luminescence, 40 min; shares compounds with SENP7 inh; actives 69% (n = 6,200); inhibition, % at 12.5 µM
# Casp3 SENP sel: selectivity test for SENP inhibitors: human caspase-3 inhibition | shares compounds with SENP7 inh | actives 60% (n = 6,200) | purified caspase-3, Z-DEVD-aminoluciferin luminescence, 60 min | inhibition, % at 12.5 µM;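 active means mean inhibition above about 50%, limit read from the data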
# Target sequence (P42574 28-227 limits assumed): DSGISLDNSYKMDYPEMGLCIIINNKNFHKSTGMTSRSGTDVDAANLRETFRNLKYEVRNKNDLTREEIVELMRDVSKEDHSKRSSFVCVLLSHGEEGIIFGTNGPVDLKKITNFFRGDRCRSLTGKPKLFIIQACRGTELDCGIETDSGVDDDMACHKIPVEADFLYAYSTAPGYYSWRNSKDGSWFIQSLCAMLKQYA
# Luc interf: interferes with luciferase luminescence in SENP counter-screen | shares compounds with SENP7 inh | Pre-incubated SENP8/Z-RLRGG-aminoluciferin, luciferase luminescence interference | inhibition, % at 12.5 µM | actives 39% (n = 6,200);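 active means mean inhibition above about 50% when retested at one dose, limit read from the data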
# Numbers stand for hits; . = inactive; / = not tested or not shown.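 How the source made its calls, unless noted: active means mean inhibition above about 50% in the one-dose retest (limit read from the data); inactive means the rest.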
SMILES,SENP8 block-1,HSP90 inh,SENP6 inh,SENP7 inh,SENP8 block-2,SENP1 FRET inh,SENP8 conf,SENP6 confirm,SENP7 confirm,Casp3 SENP sel,Luc interf
CCCc1ccc(OC(=O)c2ccc(O)cc2Cl)cc1,66,.,61,.,.,.,58,73,90,.,.
O=c1cc(-c2ccccc2)[nH]n1-c1ccc([N+](=O)[O-])cc1,79,.,84,.,.,.,86,93,100,90,71
CCC(CC)C(=O)N1CCN(Cc2nc3ccccc3c(=O)[nH]2)CC1,.,.,.,.,.,.,/,/,/,/,/
COc1ccc(-c2nc(CN3CCN(Cc4ccccc4)CC3)c(C)o2)cc1,.,.,.,.,.,.,/,/,/,/,/
NC(=O)c1ccc(NC(=O)COC(=O)c2ccc(Br)c(S(=O)(=O)N3CCOCC3)c2)cc1,/,/,/,/,.,.,/,/,/,/,/
CS(=O)(=O)c1ccc2sc(NC(=O)c3cc4ccccc4o3)nc2c1,.,.,77,.,.,.,.,.,.,.,.
O=[N+]([O-])c1cc(/C=N/NC(=S)Nc2ccccc2Cl)ccc1Cl,.,.,.,.,.,.,/,/,/,/,/
c1ccc(-n2nnc(-c3nccs3)n2)cc1,77,/,82,77,.,.,71,82,97,92,71
Cc1ccc2c(c1)/C(=N/OC(=O)c1ccc(F)cc1)CCS2,.,.,.,.,.,.,/,/,/,/,/
Cc1cc(NC(=O)C(C)C)ncc1NC(=O)c1cccc(F)c1,.,.,.,.,.,.,/,/,/,/,/
Cc1ccc(OCc2nc(-c3cccs3)no2)c([N+](=O)[O-])c1,.,.,.,53,.,.,66,65,80,.,.
Cc1cc(C)nc(NC(=O)c2ccc3c(c2)OCO3)c1,59,.,71,80,/,/,75,74,90,88,76
CSc1ccc(-c2cc(=O)c3ccccc3o2)cc1,57,.,59,.,.,.,66,63,84,51,.
Cc1ccccc1S(=O)(=O)N1C[C@H]2[C@H]3C(=O)N(c4ccccc4)C(=O)[C@H]3CC(=O)[C@H]2[C@@H]1c1ccc(Cl)cc1,/,/,/,/,.,.,/,/,/,/,/
COc1ccc(-c2nc3c(Br)c(N)c(Br)cc3o2)cc1,.,.,.,80,.,.,.,.,.,.,.
CC(=O)N(CN1C(=O)c2ccccc2C1=O)c1cccc(C)c1,.,.,.,.,.,.,/,/,/,/,/
O=S1(=O)CC(N2CCN(CCO)CC2)CN1Cc1cn(Cc2ccc(F)cc2)nn1 (stereo not drawn),/,/,/,/,.,.,/,/,/,/,/
CCC(=O)NC(=S)Nc1ccc2oc(-c3ccc(OC)cc3)nc2c1,.,.,.,.,.,.,/,/,/,/,/
Cc1cc(F)ccc1-c1cc(C(=O)N2CCN(c3ccncc3)CC2)[nH]n1,/,/,/,/,.,.,/,/,/,/,/
CC(C)(C)NC(=O)CCN(/N=C/c1ccccc1O)C1=NS(=O)(=O)c2ccccc21,.,.,.,.,.,.,/,/,/,/,/
O=C(N/N=C/c1ccccc1Cl)c1cccc(F)c1,53,.,69,72,.,.,.,70,92,76,68
CCN(C(=S)NC(=O)c1ccco1)c1cccc2ccccc12,.,/,70,.,.,.,.,.,.,.,.
COCCCNc1nccn2ccnc12,/,/,/,/,.,.,/,/,/,/,/
O=C(CN1C(=O)CSc2ccc(S(=O)(=O)N3CCCCC3)cc21)NCc1ccccc1,.,.,.,.,.,.,/,/,/,/,/
CCN(CC)S(=O)(=O)c1ccc(C)c(NC(=O)/C=C/c2cccs2)c1,.,.,.,.,.,.,/,/,/,/,/
SMILES,SENP8 block-1,HSP90 inh,SENP6 inh,SENP7 inh,SENP8 block-2,SENP1 FRET inh,SENP8 conf,SENP6 confirm,SENP7 confirm,Casp3 SENP sel,Luc interf
Cc1ccc(C(=O)Nc2scc(-c3ccccc3)c2C(=O)O)o1,66,.,.,57,.,.,86,85,96,92,82
CCOC(=O)c1ccc(NC(=O)c2cc3ccccc3o2)cc1,.,.,60,52,.,.,.,53,60,.,.
CC(C)(C)c1cnnn1-c1ccc(/C=N/Nc2ccc([N+](=O)[O-])cc2)cc1,64,.,.,.,.,.,.,.,.,.,.
N/C(=N\N=C\c1ccc(O)cc1)c1nonc1N,95,.,93,98,.,.,97,98,102,98,96
Cc1ccc(-c2nc(SC(C)C(=O)N3CCCC3)n[nH]2)cc1 (stereo not drawn),.,/,.,.,.,.,/,/,/,/,/
CCN(c1ccccc1)c1nc(=O)c2cccnc2s1,.,.,.,.,.,.,/,/,/,/,/
CC1OC(Nc2cccc3ccccc23)C(O)C(O)C1O (stereo not drawn),89.2,.,95.1,.,.,.,.,51.9,.,.,.
Brc1ccc(-c2cnc(-c3cccs3)o2)cc1,.,.,69,62,.,.,56,67,86,.,.
CCCOC(=O)c1ccc(NC(=O)c2ccoc2C)cc1,89,.,95,93,.,.,94,95,101,92,66
CC[C@]12c3[nH]c4ccccc4c3CCN1C(=O)C(CC(=O)NCCC1=CCCCC1)C[C@@H]2C(=O)N1CCN(C(=O)c2ccco2)CC1 (stereo partly drawn),.,/,.,.,.,.,/,/,/,/,/
O=C(Nc1ccccc1)SC1CCCCC1,/,/,/,/,.,.,/,/,/,/,/
CCOc1cc(/C=C2\C(=O)N(c3ccc(C(N)=O)cc3)N=C2C)ccc1OC(=O)c1cccs1,.,.,63,68,66,.,.,.,.,.,.
COCCN(C(=O)COC(=O)CCCOc1ccccc1)c1c(N)n(Cc2ccccc2)c(=O)[nH]c1=O,.,/,.,.,.,.,/,/,/,/,/
Cc1sc2nc(-c3cccs3)oc(=O)c2c1C,.,.,.,51,.,.,.,.,60,.,.
Cc1nc2c3cc(F)ccc3n(Cc3ccc(F)cc3)c2s1,.,.,.,.,.,.,/,/,/,/,/
CCc1cc(=O)oc2c3c(cc(OCC(=O)NCc4ccncc4)c12)OC(C)(C)CC3,.,.,52,.,.,.,.,.,.,.,.
O=C(C#Cc1ccccc1)Nc1ccc(F)cc1,.,.,.,.,.,.,/,/,/,/,/
CC(NC(=O)c1cc2cc(Br)ccc2oc1=N)c1ccccc1 (stereo not drawn),.,.,.,.,.,.,/,/,/,/,/

# Assay outcomes (PubChem)
